According to ChEMBL document CHEMBL3120102, “Structure-based design, synthesis and biological evaluation of novel anthra[1,2-d]imidazole-6,11-dione homologues as potential antitumor agents” (2013):

Key:
Assay type in all cases: functional
M14 = assay: Cytotoxicity against human M14 cells assessed as growth inhibition after 48 hrs by SRB assay
Summary of the method: (§1)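 NCI 60-cell-line five-dose screen at […]. Drug exposure was 48 h, followed by sulforhodamine B protein staining. GI50, TGI and LC50 were calculated against a time-zero control and untreated plates, with dose–response curves plotted from log10 concentration.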

OVCAR-4 = assay: (§2) Cytotoxicity against human OVCAR4 cells assessed as growth inhibition after 48 hrs by SRB assay
Summary of the method: (§3)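 NCI 60-cell-line screen, five-dose stage: each cell line exposed for 48 h to five concentrations spanning five log steps; cellular protein measured by sulforhodamine B colorimetry. A time-zero cell control and plates without drug are used to derive GI50, TGI and LC50 from log-concentration dose-response curves.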

[1] = as §2; conditions: OVCAR-4, 48 h; summary of the method: as §3
SF-539 = assay: Cytotoxicity against human SF539 cells assessed as growth inhibition after 48 hrs by SRB assay; summary of the method: as §3
[2] = (§4) Cytotoxicity against human OVCAR5 cells assessed as growth inhibition after 48 hrs by SRB assay; conditions: OVCAR-5, 48 h; summary of the method: as §3
OVCAR-5 = assay: as §4; summary of the method: as §3
DU-145 = assay: Cytotoxicity against human DU145 cells assessed as growth inhibition after 48 hrs by SRB assay; summary of the method: as §1
NCI-H23 = assay: Cytotoxicity against human NCI-H23 cells assessed as growth inhibition after 48 hrs by SRB assay; summary of the method: as §3
[3] = Cytotoxicity against human Hs578T cells assessed as cell growth at 10 uM after 48 hrs by SRB assay; conditions: Hs-578T, read-out: Activity
HCC 2998 = assay: Cytotoxicity against human HCC2998 cells assessed as growth inhibition after 48 hrs by SRB assay; summary of the method: as §1
MDA-MB-468 = assay: Cytotoxicity against human MDA-MB-468 cells assessed as cell growth at 10 uM after 48 hrs by SRB assay; conditions: MDA-MB-468, 48 h, read-out: Activity
Summary of the method: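 First stage of the NCI 60 human tumour cell line screen: a single dose is tested against every line. Cell growth is read as cellular protein by sulforhodamine B colorimetry after 48 h of drug exposure, with reference to a time-zero control and to untreated plates.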

RXF 393 = assay: Cytotoxicity against human RXF393 cells assessed as growth inhibition after 48 hrs by SRB assay; summary of the method: as §3
786-0 = assay: Cytotoxicity against human 786-0 cells assessed as growth inhibition after 48 hrs by SRB assay; summary of the method: as §1
HCT-15 = assay: Cytotoxicity against human HCT15 cells assessed as growth inhibition after 48 hrs by SRB assay; summary of the method: as §1
[4] = (§5) Cytotoxicity against human NCI-ADR-RES cells assessed as growth inhibition after 48 hrs by SRB assay; summary of the method: as §3
NCI/ADR-RES = assay: as §5; summary of the method: as §3
SF-295 = assay: Cytotoxicity against human SF295 cells assessed as growth inhibition after 48 hrs by SRB assay; summary of the method: as §3
CCRF-CEM = assay: Cytotoxicity against human CCRF-CEM cells assessed as growth inhibition after 48 hrs by SRB assay; summary of the method: as §1
A498 = assay: Cytotoxicity against human A498 cells assessed as growth inhibition after 48 hrs by SRB assay; summary of the method: as §1
SN12C = assay: Cytotoxicity against human SN12C cells assessed as growth inhibition after 48 hrs by SRB assay
Summary of the method: (§6)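 NCI 60-cell-line screen, two stages. Five-dose testing at […]. Cellular protein measured by sulforhodamine B colorimetry after 48 h drug exposure. A time-zero control and drug-free plates are used to derive GI50, TGI and LC50 from dose-response curves plotted as log10 concentration per cell line.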

SF-268 = assay: Cytotoxicity against human SF268 cells assessed as growth inhibition after 48 hrs by SRB assay; summary of the method: as §3
NCI-H322M = assay: Cytotoxicity against human NCI-H322M cells assessed as growth inhibition after 48 hrs by SRB assay; summary of the method: as §3
OVCAR-3 = assay: Cytotoxicity against human OVCAR3 cells assessed as growth inhibition after 48 hrs by SRB assay; summary of the method: as §3
UACC-62 = assay: Cytotoxicity against human UACC62 cells assessed as growth inhibition after 48 hrs by SRB assay; summary of the method: as §6
[5] = (§7) Cytotoxicity against human UO31 cells assessed as growth inhibition after 48 hrs by SRB assay; conditions: UO-31, 48 h; summary of the method: as §6
UO-31 = assay: as §7; summary of the method: as §6
NCI-H460 = assay: Cytotoxicity against human NCI-H460 cells assessed as growth inhibition after 48 hrs by SRB assay; summary of the method: as §3
HT-29 = assay: Cytotoxicity against human HT-29 cells assessed as cell growth at 10 uM after 48 hrs by SRB assay; conditions: HT-29, 48 h, read-out: Activity
BT-549 = assay: Cytotoxicity against human BT549 cells assessed as growth inhibition after 48 hrs by SRB assay; summary of the method: as §1
RPMI-8226 = assay: Cytotoxicity against human RPMI8226 cells assessed as growth inhibition after 48 hrs by SRB assay; summary of the method: as §3

In the case of `CCSc1nc2ccc3c(c2[nH]1)C(=O)c1ccccc1C3=O`, the “growth inhibition (GI)” value (M14) is reported as “Dose-dependent effect”, the GI50 (M14; M14, 48 h) is reported as 5.62 µM and the LC50 (M14; M14, 48 h) is reported as over 100 µM. For the same compound, the TGI (M14; M14, 48 h) was over 100 µM, the “growth inhibition (GI)” value (OVCAR-4) was “Dose-dependent effect” and the GI50 [1] was 3.17 µM. The LC50 (concentration killing 50% of cells) [1] was over 100 µM, the TGI [1] was over 100 µM and the “growth inhibition (GI)” value (SF-539) was “Dose-dependent effect”. For the same compound, the GI50 (SF-539; SF-539, 48 h) was 22.9 µM, the TGI (SF-539; SF-539, 48 h) was over 100 µM and the CC50 (SF-539; SF-539, 48 h, read-out: LC50 (the source's name)) was over 100 µM. For the same compound, the GI50 [2] was 6.25 µM, the LC50 [2] was over 100 µM and the TGI [2] was over 100 µM. The “growth inhibition (GI)” value (OVCAR-5) was “Dose-dependent effect”, the “growth inhibition (GI)” value (DU-145) was “Dose-dependent effect” and the GI50 (DU-145; DU-145, 48 h) was 7.02 µM. For the same compound, the TGI (DU-145; DU-145, 48 h) was over 100 µM, the CC50 (DU-145; DU-145, 48 h, read-out: LC50 (the source's name)) was over 100 µM and the “growth inhibition (GI)” value (NCI-H23) was “Dose-dependent effect”. For the same compound, the GI50 (NCI-H23; NCI-H23, 48 h) was 8.6 µM, the LC50 (NCI-H23; NCI-H23, 48 h) was over 100 µM and the TGI (NCI-H23; NCI-H23, 48 h) was over 100 µM. For the same compound, the growth at 10 µM [3] was 85.4%, the “growth inhibition (GI)” value (HCC 2998) was “Dose-dependent effect” and the GI50 (HCC 2998; HCC 2998, 48 h) was 12.6 µM. It also gave a TGI (HCC 2998; HCC 2998, 48 h) of over 100 µM, a CC50 (HCC 2998; HCC 2998, 48 h, read-out: LC50 (the source's name)) of over 100 µM and a growth at 10 µM (MDA-MB-468) of 35.4%. For the same compound, the “growth inhibition (GI)” value (RXF 393) was “Dose-dependent effect”, the GI50 (RXF 393; RXF 393, 48 h) was 5.17 µM and the TGI (RXF 393; RXF 393, 48 h) was over 100 µM. The CC50 (RXF 393; RXF 393, 48 h, read-out: LC50 (the source's name)) was over 100 µM, the “growth inhibition (GI)” value (786-0) was “Dose-dependent effect” and the GI50 (786-0; 786-0, 48 h) was 46.7 µM. The LC50 (concentration causing 50% net cell kill) (786-0; 786-0, 48 h) was over 100 µM, the TGI (786-0; 786-0, 48 h) was over 100 µM and the “growth inhibition (GI)” value (HCT-15) was “Dose-dependent effect”. It also gave a GI50 (HCT-15; HCT-15, 48 h) of 3.52 µM, an LC50 (concentration killing 50% of cells) (HCT-15; HCT-15, 48 h) of over 100 µM and a TGI (HCT-15; HCT-15, 48 h) of over 100 µM. The GI50 [4] was 8.04 µM, the LC50 (concentration causing 50% net cell kill) [4] was over 100 µM and the TGI [4] was over 100 µM. The “growth inhibition (GI)” value (NCI/ADR-RES) was “Dose-dependent effect”, the “growth inhibition (GI)” value (SF-295) was “Dose-dependent effect” and the GI50 (SF-295; SF-295, 48 h) was 4.17 µM. It also gave an LC50 (SF-295; SF-295, 48 h) of over 100 µM, a TGI (SF-295; SF-295, 48 h) of 47.4 µM and a GI50 (CCRF-CEM) of 3.66 µM. For the same compound, the LC50 (CCRF-CEM) was over 100 µM, the TGI (CCRF-CEM) was over 100 µM and the “growth inhibition (GI)” value (CCRF-CEM) was “Dose-dependent effect”. For the same compound, the “growth inhibition (GI)” value (A498) was “Dose-dependent effect”, the GI50 (A498; A498, 48 h) was 4.7 µM and the TGI (A498; A498, 48 h) was over 100 µM. It also gave a CC50 (A498; A498, 48 h, read-out: LC50 (the source's name)) of over 100 µM, a GI50 (SN12C) of 10.3 µM and a TGI (SN12C) of over 100 µM. For the same compound, the “growth inhibition (GI)” value (SN12C) was “Dose-dependent effect”, the CC50 (SN12C; read-out: LC50 (the source's name)) was over 100 µM and the “growth inhibition (GI)” value (SF-268) was “Dose-dependent effect”. The GI50 (SF-268; SF-268, 48 h) was 18.1 µM, the LC50 (concentration killing 50% of cells relative to time zero) (SF-268; SF-268, 48 h) was over 100 µM and the TGI (SF-268; SF-268, 48 h) was over 100 µM. The GI50 (NCI-H322M) was 3.24 µM, the LC50 (concentration killing 50% of cells relative to time zero) (NCI-H322M) was over 100 µM and the TGI (NCI-H322M) was over 100 µM. For the same compound, the “growth inhibition (GI)” value (NCI-H322M) was “Dose-dependent effect”, the “growth inhibition (GI)” value (OVCAR-3) was “Dose-dependent effect” and the GI50 (OVCAR-3; OVCAR-3, 48 h) was 10.2 µM. The LC50 (50% lethal concentration) (OVCAR-3; OVCAR-3, 48 h) was over 100 µM, the TGI (OVCAR-3; OVCAR-3, 48 h) was over 100 µM and the “growth inhibition (GI)” value (UACC-62) was “Dose-dependent effect”. For the same compound, the GI50 (UACC-62; UACC-62, 48 h) was 7.73 µM, the LC50 (UACC-62; UACC-62, 48 h) was over 100 µM and the TGI (UACC-62; UACC-62, 48 h) was over 100 µM. It also gave a GI50 [5] of 3.31 µM, an LC50 [5] of over 100 µM and a TGI [5] of over 100 µM. The “growth inhibition (GI)” value (UO-31) was “Dose-dependent effect”, the “growth inhibition (GI)” value (NCI-H460) was “Dose-dependent effect” and the GI50 (NCI-H460; NCI-H460, 48 h) was 5.49 µM. The LC50 (NCI-H460; NCI-H460, 48 h) was over 100 µM, the TGI (NCI-H460; NCI-H460, 48 h) was over 100 µM and the growth at 10 µM (HT-29) was 75.2%. For the same compound, the “growth inhibition (GI)” value (BT-549) was “Dose-dependent effect”, the GI50 (BT-549; BT-549, 48 h) was 9.34 µM and the LC50 (concentration killing 50% of cells) (BT-549; BT-549, 48 h) was over 100 µM. The TGI (BT-549; BT-549, 48 h) was over 100 µM, the “growth inhibition (GI)” value (RPMI-8226) was “Dose-dependent effect” and the GI50 (RPMI-8226; RPMI-8226, 48 h) was 2.83 µM. For the same compound, the LC50 (concentration causing 50% net cell kill) (RPMI-8226; RPMI-8226, 48 h) was over 100 µM and the TGI (RPMI-8226; RPMI-8226, 48 h) was over 100 µM.
